{"data": "Published values from different studies", "target": "Mitogen-activated protein kinase 1 (MAPK1, Homo sapiens, UniProt P28482)", "note": "Each line is one published result; the experiments were not run side by side."}
{"Compound": "C=CC(=O)N1CCC([C@@H]2CCNc3c(C(N)=O)c(-c4ccc(Oc5ccccc5)cc4)nn32)CC1", "test": "enzyme activity, inhibitor", "setting": "1 µM", "endpoint": "inhibition", "result": "10%"}
{"Compound": "C[C@H]1CC[C@H](n2c3cnccc3c3cnc(Nc4ccc5c(n4)CCN(C(=O)CO)C5)nc32)CC1", "test": "cell-free assay", "setting": "1 µM", "endpoint": "remaining signal", "result": "100%"}
{"Compound": "COc1ccc2oc(-c3ccc4nc(N)oc4c3)c/c(=N\\c3ccccc3NC(=O)CCN)c2c1", "test": "binding", "setting": "1 µM", "endpoint": "remaining binding", "result": "97%"}
{"Compound": "O=C1C=C(Nc2ccc(OCc3cn(Cc4ccccc4)nn3)cc2)C(=O)c2ccccc21", "test": "enzyme activity, inhibitor, radiometric", "setting": "10 µM", "endpoint": "inhibition", "result": "18%"}
{"Compound": "Cc1cc(O)c(-c2ccc([C@@H](C)CN(C)C)cc2)c2c1[nH]c(=O)c1sccc12", "test": "enzyme activity, inhibitor", "setting": "0.1 µM", "endpoint": "inhibition", "result": "6.8%"}
{"Compound": "CC#CC(=O)N1CCC[C@H]1c1nc(-c2ccc(C(=O)Nc3ccccn3)cc2)c2c(N)nccn12", "test": "enzyme activity, inhibitor", "setting": "1 µM", "endpoint": "inhibition", "result": "3%"}
{"Compound": "C#Cc1cc(-c2cc(Nc3nc(N[C@@H](C)c4ccc(F)cn4)ncc3Cl)n[nH]2)ccc1C=O", "test": "enzyme activity, inhibitor", "setting": "0.2 µM", "endpoint": "inhibition", "result": "10.4%"}
{"Compound": "COc1ccc2[nH]c3c4[nH]c5ccc(OC)cc5c4c4c(c3c2c1)C(=O)NC4=O", "test": "binding", "setting": "1 µM", "endpoint": "remaining binding", "result": "76%"}
{"Compound": "CCCCC(=O)Nc1ccc(-c2ccc3ncn(CCC)c(=O)c3c2)cn1", "test": "binding, competition with immobilised ligand", "setting": "0.5 µM", "endpoint": "remaining binding", "result": "89%"}
